{"source": "ChEMBL document CHEMBL5335820", "about": "“Novel quinolinepiperazinyl-aryltetrazoles targeting the blood stage of Plasmodium falciparum” (RSC Med Chem, 2024)", "system": "Plasmodium falciparum", "experiment": "Synergistic antiplasmodial activity against multidrug-resistant Plasmodium falciparum Cam3.1R539T infected in human erythrocytes at 8 times IC50 concentration incubated for 72 hrs in presence of mefloquine by SYBR green I staining based fluorescence assay", "format": "functional, organism-based", "conditions": "Erythrocyte", "summary_of_the_method": "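P. falciparum Cam3.1R539T in O+ human erythrocytes, 1% parasitemia, 2% haematocrit. 8× IC50 stocks of test compound and standard drug were mixed at molar ratios 4:1, 3:2, 2:3 and 1:4, then serially diluted two-fold. Plates were incubated 72 h at 37 °C and read by SYBR Green I lysis. Controls were 0.4% DMSO (100% growth) and 4 μM chloroquine (0% growth). ΣFIC = FICA + FICB; <1 synergistic, 1.0–2.0 additive, >2.0 antagonistic.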", "note": "Activity calls are given as the source filed them. The rule behind the calls is not given here."}
{"smiles": "Clc1ccc2c(N3CCN(CCCn4nnc(-c5ccc(Br)cc5)n4)CC3)ccnc2c1", "values": [{"measurement": "Activity", "result": "Active"}]}
